# High-throughput results: PubChem, Sanford-Burnham Center for Chemical Genomics
# Diaphorase inh – diaphorase inhibition or chemical oxidation counter-screen; diaphorase resazurin-to-resorufin fluorescence, NADH, 16 min; bacterial (C. kluyveri) enzyme, not human; inhibition, % at 20 µM; 0.69% of 190,000 active;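 active = primary screen inhibition at 20 µM above a set limit, cut at about 50% in these data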;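 note: plate controls were DMSO with full reaction for no effect and wells lacking NADH for full effect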
#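 Assay system: diaphorase enzyme from Clostridium kluyveri; Input: enzyme working solution with 0.14 U/mL diaphorase; Timing: 16 min at room temperature; Technique: resorufin fluorescence, excitation 544 nm, emission 590 nm; Benchmarks: positive control minus NADH, DMSO neutral control.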
# G6PDH CS – L. mesenteroides G6PDH inhibition counter-screen | Purified L. mesenteroides G6PDH, diaphorase/resazurin coupled fluorescence, 45 min | inhibition, % at 5 µM | 0.12% of 200,000 active | AID 1020; in the data active = inhibition above about 50%
# PfG6PD inh – PfG6PD (Plasmodium falciparum) enzyme inhibition; AID 504690; 0.78% of 350,000 active; PfGluPho enzyme, NADPH resazurin-diaphorase fluorescence; inhibition, % at 20 µM;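 active = inhibition reaching at least a set limit at 20 µM in the primary screen, cut at about 59% in these data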;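 note: 0% = DMSO wells with substrate and 100% = DMSO wells lacking glucose-6-phosphate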
# Diaphorase act – diaphorase activation or chemical reduction counter-screen. activation factor at 20 µM. 0.005% of 190,000 active. Diaphorase/resazurin coupled assay, resorufin fluorescence, 16 min; active compounds read high; 1 = vehicle wells, 0 = NADH-free wells. AID 1229;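 active = diaphorase activity raised at least twofold by the compound at 20 µM; inactive = activation factor below 2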
#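 Test system: Clostridium kluyveri diaphorase, purified enzyme. Buffer or medium: 50 mM HEPES pH 7.4 buffer plus MgCl2 and Tween 20. Also added: 0.114 mM NADH and 0.1 mM resazurin, final amounts. Dosing: compound 20 µM once, DMSO 1%. Schedule: 16 min enzyme reaction, ambient temperature. Detection: fluorescence of resorufin, 544 nm excitation, 590 nm emission.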
# HKDC1 inh – inhibitors of human hexokinase HKDC1; Q2TB90; inhibition, % at 20 µM; recombinant HKDC1, G6PDH/diaphorase resazurin coupled fluorescence; 0.16% of 340,000 active;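 active = inhibition above about 35% when tested at 20 µM, limit read from the data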;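 note: plate controls were DMSO wells with enzyme for no effect and DMSO wells lacking enzyme for full effect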
#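 Material: recombinant HKDC1 hexokinase; Amount: HKDC1 at 5 µg/mL; Medium: Tris pH 8.0 buffer with MgCl2, Tween-20, BSA, BME; Schedule: 90 min reaction incubation at room temperature, dark; Technique: coupled resazurin fluorescence, excitation 525 nm, emission 613 nm.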
# HKDC1 act conf – HKDC1 (human) activation, single-dose confirmed; shares compounds with HKDC1 inh; recombinant HKDC1, G6PDH/diaphorase resazurin fluorescence; active compounds read low; inhibition, % at 20 µM; 14% of 740 active; AID 504708;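 active = inhibition at or below a set negative limit, negative inhibition meaning the enzyme was activated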
# PfG6PD confirm – PfG6PD inhibition, single-dose confirmed; shares compounds with PfG6PD inh; recombinant PfGluPho, NADPH-diaphorase-resazurin fluorescence; inhibition, % at 20 µM; 34% of 2,400 active; AID 504753;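 active = inhibition of at least 50% at 20 µM in any single replicate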;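 note: 0% = DMSO with substrate and 100% = DMSO lacking glucose-6-phosphate substrate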
# Diaphorase 10uM – inhibits diaphorase or oxidizes, flagging false PfG6PD hits; shares compounds with PfG6PD inh; diaphorase-coupled resazurin reduction, fluorescence, NADPH 10 uM; inhibition, % at 20 µM; 39% of 820 active; AID 504862;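 active = average inhibition reaching 50% or more with the compound at 20 µM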;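 note: resorufin red fluorescence formed as diaphorase reduces resazurin using NADPH; 0% = DMSO with enzyme and 100% = DMSO without enzyme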
# Diaphorase 30uM – counter-screen for P. falciparum G6PD inhibitors: diaphorase inhibitors, oxidizers; shares compounds with PfG6PD inh; 29% of 820 active; inhibition, % at 20 µM; Diaphorase/resazurin coupled assay, resorufin fluorescence, 30 uM NADPH; AID 504863;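 active = inhibition averaging 50% or more, tested at 20 µM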;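 note: 0% = DMSO with enzyme and 100% = DMSO wells lacking diaphorase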
# An asterisk follows results filed as active; x = no result given; ! = not active in a repeat. In the library only some 1.2% were active in any assay of this set; here they are far more common.
SMILES,Diaphorase inh,G6PDH CS,PfG6PD inh,Diaphorase act,HKDC1 inh,HKDC1 act conf,PfG6PD confirm,Diaphorase 10uM,Diaphorase 30uM
O=C(O)CCNc1cc(N2CCN(C(=O)c3ccco3)CC2)c2noc3c2c1C(=O)c1ccccc1-3,x,x,80.1*,x,38.8*,13.7,23.7,x,x
COc1ccc(Cn2c(C)nc3c(c2=O)c2nc4ccccc4nc2n3Cc2ccco2)cc1,x,x,36.2,x,32.9,-10.3,x,x,x
Cc1cc(C(=O)COC(=O)c2cc(O)c3ccccc3c2O)c(C)n1CC1CCCO1 (configuration not stated),37.2,34.1,78.4*,0.6,46.6*,15.3,x,x,x
COc1ccc(-c2csc(Nc3ccc(S(N)(=O)=O)cc3)n2)cc1,27.7,-0.6,47.6,0.7,-41.5,-24.5,x,x,x
CC1CCCN(S(=O)(=O)CCNC(=O)c2ccccc2)C1 (configuration not stated),x,x,5.7,x,-1.3,x,x,x,x
CC(=O)N1C[C@H]2CON(C)[C@H]2C[C@H]1c1ccc(-c2cccnc2)cc1,x,x,13.4,x,x,x,x,x,x
O=C1C(Nc2ccccc2)=C/C(=N/S(=O)(=O)c2cccs2)c2ccccc21,1.3,45.5,109.7*,1,67.7*,65.0,92.0*,77.9*,79.6*
COCCNC(=O)c1ccc(N2CC3CC(C2)c2cccc(=O)n2C3)c(NC(=O)c2ccccc2Cl)c1 (configuration not stated),x,x,-9.8,x,x,x,x,x,x
COc1ccc(NC(=O)CS(=O)(=O)c2cn(CC(=O)N(C(C)C)C(C)C)c3ccccc23)c(OC)c1,x,x,-4.2,x,0.8,x,x,x,x
COC(=O)Cn1cc(/C=N/NC(=O)c2ccc(C#N)cc2F)c2ccccc21,10.9,7.1,2.5,0.9,-7.1,x,x,x,x
CC1(OC(=O)CCc2ccccc2)C(=O)C=C2C=C(c3ccc(C#N)cc3)N(Cc3ccccc3)C=C2C1=O (configuration not stated),x,x,84.1*,x,36.4*,-9.2,36.0,x,x
CCOCc1nnc(NC(=O)c2cccc(OC)c2)s1,3.6,17.5,21.9,1,-5.6,x,x,x,x
COC(=O)c1ccccc1NC1=C/C(=N\S(=O)(=O)c2cccs2)c2ccccc2C1=O,16.1,49.2,101.0*,0.8,39.2*!,38.6,66.7*,37.1,42.0
COC(=O)CCC(=O)OC1(C)C(=O)C2=CN(c3ccccc3)C(c3ccc(OC)cc3)=CC2=C(Br)C1=O (configuration not stated),x,x,73.2*,x,38.2*,28.6,73.9*,50.0*,38.5
CC(C)(C=O)C1=CC(=O)c2ccccc2C1=O,15.9,45.3,119.5*,0.8,50.7*,41.2,102.8*,85.1*,66.1*
COC(=O)CCC(=O)OC1(C)C(=O)C2=CN(Cc3ccccc3)C(c3ccc(OC)cc3)=CC2=C(Br)C1=O (configuration not stated),x,x,78.0*,x,43.3*,13.3,47.4,x,x
COC(=O)c1ccccc1NC1=C/C(=N\S(=O)(=O)c2ccc(C(=O)O)cc2)c2ccccc2C1=O,x,x,96.2*,x,82.0*,86.0,86.2*,63.7*,64.3*
O=C1C(Cl)=C(NC(=O)c2ccccc2)C(=O)C(Cl)=C1NC(=O)c1ccccc1,x,x,113.8*,x,43.5*,41.4,109.9*,86.2*,61.4*
CSc1cccc(NC(=O)CNS(=O)(=O)c2ccccc2)c1,x,x,17.3,x,-7.3,x,x,x,x
COC(=O)CCC(=O)OC1(C)C(=O)C2=CN(CC3CC3)C(c3ccc(OC)cc3)=CC2=C(Br)C1=O (configuration not stated),x,x,75.5*,x,37.5*,-8.0,44.5,x,x
